APJ ag – APJ receptor agonism; activation, % at 20 µM; CHO-K1 APJ PathHunter beta-arrestin, luminescence; 0% DMSO wells, 100% apelin; actives 0.11% (n = 330,000); P35414;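 active means activation more than six SD over the plate average, tested at 20 µM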;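 further: 0% = DMSO alone and 100% = apelin-13 at 10 nM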
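Assay system: CHO-K1 APJ beta-arrestin complementation cell line / Compound: single test compound dose, 20 µM final, 1% DMSO / Times: overnight seeding, 90 min compound at 25 °C, 1 h detection / Technique: beta-gal luminescence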
CCR6 antagonist – CCR6 (human) receptor antagonism. P51684. CHO-K1 CCR6 PathHunter beta-arrestin, luminescence, CCL20-stimulated. inhibition, % at 20 µM. actives 0.49% (n = 340,000);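 active means compounds whose inhibition of the agonist-driven luminescence signal at 20 µM reaches about 50%, limit read from the data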;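 further: cells stimulated with CCL20 at 14 nM final; plate controls were DMSO with CCL20 for no effect and DMSO without agonist for full effect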
APJ antag – blocks the human apelin receptor APJ. CHO-K1 APJ beta-arrestin complementation, luminescence. inhibition, % at 20 µM. actives 0.32% (n = 330,000);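 active means inhibition above about 40% at 20 µM, limit read from the data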;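 further: cells challenged with 10 nM apelin-13 agonist together with compound; plate controls were apelin-13 plus DMSO wells for no effect and DMSO wells lacking apelin-13 for full effect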
EBI2 antag – EBI2 (human) antagonism. P32249. EBI2 beta-arrestin recruitment, luminescence, 7a,25-OHC stimulated. inhibition, % at 5 µM. actives 0.81% (n = 360,000). AID 651636; in the data active means inhibition above about 38%;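 further: enzyme fragment complementation signal reports receptor beta-arrestin coupling in cells; 0% = agonist plus DMSO wells and 100% = wells without agonist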
Target sequence (P32249 whole entry, looked up, the tested form may be a part): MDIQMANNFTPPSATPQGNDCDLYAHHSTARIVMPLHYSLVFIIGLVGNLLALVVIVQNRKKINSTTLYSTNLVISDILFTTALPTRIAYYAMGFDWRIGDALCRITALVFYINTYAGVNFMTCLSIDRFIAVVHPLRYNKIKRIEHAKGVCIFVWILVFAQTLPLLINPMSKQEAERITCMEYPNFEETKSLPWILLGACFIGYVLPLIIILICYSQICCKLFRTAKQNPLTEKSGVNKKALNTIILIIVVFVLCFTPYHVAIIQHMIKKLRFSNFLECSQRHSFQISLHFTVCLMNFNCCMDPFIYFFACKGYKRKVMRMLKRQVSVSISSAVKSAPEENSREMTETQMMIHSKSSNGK
CXCR6 block – inhibitors of human CXCR6 receptor; CHO-K1 PathHunter CXCR6 beta-arrestin, luminescence; inhibition, % at 20 µM; actives 0.36% (n = 360,000); AID 602244; in the data active means inhibition above about 34%, passing the limit was not always enough;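 further: antagonist mode with CXCL16 agonist at 10 nM final; 0% = 10 nM CXCL16 with DMSO and 100% = unstimulated wells without agonist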
EBI2 conf – EBI2 (human) antagonism, single concentration confirmation; actives 29% (n = 2,400); EBI2 beta-arrestin luminescence, 7a,25-OHC antagonism; shares compounds with EBI2 antag; inhibition, % at 5 µM;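 active means inhibition of at least 50%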
EBI2 agonist – EBI2 agonism counter-screen; shares compounds with EBI2 antag; EBI2-expressing cells, agonist mode, luminescence, 60 min; 0% vehicle, 100% 7α,25-dihydroxycholesterol control; activation, % at 5 µM; 2,400 tested, under 10 active;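 active means activation of at least 50%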
bGal counter – counter-screen for EBI2 antagonists: E. coli beta-galactosidase inhibition. shares compounds with EBI2 antag. purified beta-galactosidase, luminescent Galacton Star, 15 min. inhibition, % at 5 µM. actives 1% (n = 2,400);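 active means replicate-average signal at least 3 plate SD below neutral wells, shown as high inhibition, flagging enzyme-inhibiting false positives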;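 further: 0% = DMSO wells with enzyme and 100% = wells lacking enzyme; higher means stronger loss of beta-gal luminescence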
An asterisk follows results filed as active; nt = not tested or not shown. The list is not random: actives were taken first. Their share in the collection is about 1.5%.

SMILES	APJ ag	CCR6 antagonist	APJ antag	EBI2 antag	CXCR6 block	EBI2 conf	EBI2 agonist	bGal counter
O=C(COc1ccc(Br)cc1)N1CCN(Cc2ccncc2)CC1	nt	11.5	nt	68.5*	4.6	54.2*	-1.8	-11.8
O=C(COc1ccc(Cl)cc1)N1CCN(C/C=C/c2ccccc2)CC1	1.0	6.1	-20.0	95.8*	1.1	86.2*	0.7	-13.5
COC(=O)C1=C(c2c(C)noc2C)C[C@@H]2CC[C@H]1N2C(=O)N1CCC(O)(c2ccc(Cl)cc2)CC1	-1.6	4.9	6.7	41.9*	3.5	26.1	-1.3	-18.3
CCC(=O)c1cn(Cc2ccccc2)c2ccccc12	-4.6	25.3	-19.6	-1.5	2.7	nt	nt	nt
CCOC(=O)[C@]12Cc3cc(OC)ccc3[C@H]1N(C1CCCCC1)C(=O)c1ccccc12	nt	nt	nt	63.8*	16.7	20.6	0.8	-15.1
COc1ccc(-n2nnnc2C(c2cccc3ccccc23)N2CCC3(CC2)C(=O)NCN3c2ccccc2)cc1 (centres undefined)	nt	nt	nt	-7.1	-4.6	nt	nt	nt
O=C1NCN(c2ccccc2)C12CCN(C(c1cccc3ccccc13)c1nnnn1-c1ccc3c(c1)OCCO3)CC2 (centres undefined)	nt	nt	nt	-1.5	-2.8	nt	nt	nt
